Measured values collected from several papers.
Protocols differ between the studies behind these lines.
Target: Myosin light chain kinase 2, skeletal/cardiac muscle (MYLK2, Homo sapiens, UniProt Q9H1R3)

Structure (SMILES)	assay	conditions	remaining binding [%]
C[C@@H]1CCN(c2nccc(-c3cnn4ncccc34)n2)C1	binding	1 µM	86
O=C(Nc1c[nH]nc1C(=O)NC1CCNCC1)c1cc(F)cc(F)c1	binding, competition with immobilised ligand	1 µM	88
COc1ccc2cc(OCC3(C(=O)O)CN(C(=O)c4ccc(F)cc4)C3)ccc2c1	cell-free assay, competition with immobilised ligand	1 µM	100
CC1CCCN1c1nccc(-c2cnn3ncccc23)n1 (stereo not drawn)	binding	1 µM	100
c1cncc(-c2cccc(Nc3nccc(NC4CCCCC4)n3)c2)c1	binding, competition with immobilised ligand	10 µM	70
C[C@@H](c1ccc(-n2cnc3c(N)ncnc32)cc1)N1CCc2nn(C)c(Cc3ccccc3)c2C1=O	binding, competition with immobilised ligand	0.1 µM	85
N[C@@H]1CCN(c2nccc(-c3cnn4ncccc34)n2)C1	binding	1 µM	98
Cc1cc(NC(=O)c2cccc(S(F)(F)(F)(F)F)c2)cc(-n2ccn3nc(-c4cccnc4)cc23)c1	cell-free assay, competition with immobilised ligand	1 µM	100
O=C(c1ccc(Nc2ncc(Cl)c(-c3cc4ccccc4s3)n2)cc1)N1CCC(N2CCCC2)CC1	binding, competition with immobilised ligand	1 µM	1.2
COc1cnc(Nc2cccc(S(N)(=O)=O)c2)nc1N1CCN(c2ccccc2)CC1	binding, competition with immobilised ligand	1 µM	100
Nc1ncc2c(n1)-c1c([nH]c3ccc(C#CC4CC4)cc13)CCCC2	binding, competition with immobilised ligand	1 µM	100
CNCc1ccccc1-c1csc([C@H](C)Nc2nc(C)nc3cc(OC)c(OC)cc23)c1	cell-free assay, competition with immobilised ligand	1 µM	100
C=CC(=O)N1CCC(C(=O)NCC(=O)N2CCN(c3nc(-c4cnc(N)nc4C(F)F)nc(N4CCOCC4)n3)CC2)CC1	binding, competition with immobilised ligand	1 µM	97
O=C(NCCCN1CCOCC1)c1ccc(Nc2ncc(Cl)c(-c3ccc(Cl)s3)n2)cc1	binding, competition with immobilised ligand	1 µM	12
COc1cc(-c2cn(C3CCc4c(F)cccc4N(CC(F)(F)F)C3=O)nn2)ccc1-n1cnc(C)c1 (stereo not drawn)	cell-free assay, competition with immobilised ligand	1 µM	100
CN(C)c1ncc(F)c(-c2cnn3ncccc23)n1	binding	1 µM	100
O=C(c1ccc(Nc2nccc(-c3cc4ccccc4s3)n2)cc1)N1CCC(N2CCCC2)CC1	binding, competition with immobilised ligand	1 µM	0.8
CN(C)c1nccc(-c2cnn3ncccc23)n1	binding	1 µM	100
CCOC(=O)c1cc2cc(-c3cc(C(=O)NCc4ccc(C(=O)O)cc4)nn3C)ccc2[nH]1	cell-free assay, competition with immobilised ligand	0.1 µM	89
CN(c1nccc(-c2cnn3ncccc23)n1)C1CC1	binding	1 µM	100
CS(=O)(=O)c1cc(C2(NC(=O)c3cncc4c3cnn4-c3ccc(F)cc3)CC2)ccn1	cell-free assay, competition with immobilised ligand	1 µM	100
